Measurements published in ChEMBL document CHEMBL3108729, “Design, synthesis and anticonvulsant evaluation of N-(benzo[d]thiazol-2-ylcarbamoyl)-2-methyl-4-oxoquinazoline-3(4H)-carbothioamide derivatives: a hybrid pharmacophore approach” (Eur J Med Chem, 2013).
Active and inactive are the calls of the source. The calls are words filed in the database; no cut-off is given here.

Assays:
[1] = system: Mus musculus; assay: Anticonvulsant activity in ip dosed albino mouse assessed as protection against maximal electroshock-induced seizures after 4 hrs; type: functional; conditions: read-out: MED
[2] = system: Rattus norvegicus; assay: Hepatotoxicity in albino rat assessed as change in SGOT level at 30 mg/kg, po for 14 days (reference value: 74.2+/-5.95 units/ml); type: toxicity, organism-based; set-up: dose 30 mg/kg, route oral; conditions: in vivo, 336 h
[3] = system: Mus musculus; assay: Anticonvulsant activity in ip dosed albino mouse assessed as protection against AMPA-induced clonic phase of seizures after 30 mins; type: functional; conditions: 0.5 h
Procedure, shortened: (§1)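 Mice were dosed i.p. over 10–100 µmol/kg. After 30 min, AMPA was injected i.c.v. into a lateral ventricle under ether anaesthesia, at 9.7 nmol for clonus or 11.7 nmol for forelimb tonic extension. Mice were observed singly for 30 min. ED50 values with 95% confidence limits were derived from dose–response data.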

[4] = system: Mus musculus; assay: Anticonvulsant activity in ip dosed albino mouse assessed as protection against 6 Hz electroshock-induced seizures after 2 hrs; type: functional
[5] = system: Rattus norvegicus; assay: Anticonvulsant activity in Wistar rat assessed as inhibition of GABA-induced seizures measuring minimum GABA level per 100 mg whole brain required for 50 % inhibition at 30 mg/kg, po for 7 days (reference value: 51.5 +/- 2.60 ug/100 mg brain); type: functional
Procedure, shortened: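 Adult Wistar rats in groups of six were dosed orally at 30 mg/kg for 7 days. Whole-brain GABA was then measured enzymatically in ethanol extracts as µg/100 mg tissue. Values are mean ± SEM of six rats versus control (Student's t test).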

[6] = system: Mus musculus; assay: Anticonvulsant activity in ip dosed albino mouse assessed as protection against maximal electroshock-induced seizures after 0.5 hrs; type: functional; conditions: read-out: MED
[7] = system: Mus musculus; assay: Anticonvulsant activity in ip dosed albino mouse assessed as protection against AMPA-induced tonic phase of seizures after 30 mins; type: functional; conditions: 0.5 h; procedure, shortened: as §1
[8] = Protective index, ratio of TD50 for neurotoxicity to ED50 for protection against maximal electroshock-induced seizure in albino rat after 4 hrs; type: toxicity, organism-based; conditions: in vivo, read-out: Ratio TD50/ED50
Procedure, shortened: (§2)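 Rats received oral doses in groups of eight at the time of peak effect, with at least three points in the 10–90% range for seizure protection or minimal neurotoxicity. ED50, TD50 and 95% confidence intervals were computed by regression, and PI was calculated as TD50/ED50.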

[9] = Protective index, ratio of TD50 for neurotoxicity to ED50 for protection against pentylenetetrazole-induced seizure in albino rat after 4 hrs; type: toxicity, organism-based; conditions: in vivo, read-out: Ratio TD50/ED50; procedure, shortened: as §2
[10] = Neurotoxicity in po dosed albino rat after 4 hrs; type: toxicity, organism-based; conditions: in vivo
[11] = system: Rattus norvegicus; assay: Anticonvulsant activity in Wistar rat assessed as inhibition of GABA-induced seizures measuring minimum GABA level per 100 mg whole brain required for 50 % inhibition at 100 mg/kg, ip as single dose measured after 2 hrs (reference value: 46.4 +/- 5.50 ug/100 mg brain); type: functional; conditions: route intraperitoneal
[12] = system: Mus musculus; assay: Neurotoxicity in ip dosed albino mouse after 4 hrs by rotorod test; type: toxicity, organism-based; conditions: in vivo
Procedure, shortened: (§3)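 Swiss mice, four per dose, received 30, 100 or 300 mg/kg i.p. and were placed on a rotorod at 0.5 and 4 h. Neurotoxicity meant failure to keep balance for 1 min. The value reported is the minimum dose affecting half or more of the mice.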

[13] = system: Mus musculus; assay: Neurotoxicity in ip dosed albino mouse after 0.5 hrs by rotorod test; type: toxicity, organism-based; conditions: in vivo; procedure, shortened: as §3
[14] = system: Rattus norvegicus; assay: Anticonvulsant activity in po dosed albino rat assessed as protection against maximal electroshock-induced seizures after 4 hrs; type: functional
[15] = system: Rattus norvegicus; assay: Hepatotoxicity in albino rat assessed as change in SGPT level at 30 mg/kg, po for 14 days (reference value: 46.1+/-5.25 units/ml); type: toxicity, organism-based; set-up: dose 30 mg/kg, route oral; conditions: in vivo, 336 h
[16] = system: Rattus norvegicus; assay: Anticonvulsant activity in po dosed albino rat assessed as protection against pentylenetetrazole-induced seizure after 4 hrs; type: functional
[17] = system: Mus musculus; assay: Anticonvulsant activity in albino mouse assessed as protection against maximal electroshock-induced seizures at 300 mg/kg, ip measured after 4 hrs; type: functional, organism-based; set-up: dose 300 mg/kg
[18] = Protective index, ratio of TD50 for neurotoxicity to ED50 for protection against maximal electroshock-induced seizure in albino rat after 0.5 hrs; type: toxicity, organism-based; conditions: in vivo, read-out: Ratio TD50/ED50; procedure, shortened: as §2
[19] = system: Rattus norvegicus; assay: Anticonvulsant activity in po dosed albino rat assessed as protection against maximal electroshock-induced seizures after 0.5 hrs; type: functional
[20] = Neurotoxicity in po dosed albino rat after 0.5 hrs; type: toxicity, organism-based; conditions: in vivo
[21] = Protective index, ratio of TD50 for neurotoxicity to ED50 for protection against pentylenetetrazole-induced seizure in albino rat after 0.5 hrs; type: toxicity, organism-based; conditions: in vivo, read-out: Ratio TD50/ED50; procedure, shortened: as §2
[22] = system: Mus musculus; assay: Neurotoxicity in albino mouse at 300 mg/kg, ip after 4 hrs by rotorod test; type: toxicity, organism-based; set-up: dose 300 mg/kg, route intraperitoneal; conditions: in vivo; procedure, shortened: as §3
[23] = system: Rattus norvegicus; assay: Anticonvulsant activity in po dosed albino rat assessed as protection against pentylenetetrazole-induced seizure after 0.5 hrs; type: functional
[24] = system: Rattus norvegicus; assay: Anticonvulsant activity in Wistar rat assessed as inhibition of GABA-induced seizures measuring minimum GABA level per 100 mg whole brain required for 50 % inhibition at 30 mg/kg, ip as single dose measured after 2 hrs (reference value: 46.4 +/- 5.50 ug/100 mg brain); type: functional; conditions: route intraperitoneal
[25] = system: Mus musculus; assay: Anticonvulsant activity in albino mouse assessed as protection against maximal electroshock-induced seizures at 300 mg/kg, ip measured after 0.5 hrs; type: functional, organism-based; set-up: dose 300 mg/kg
[26] = system: Mus musculus; assay: Anticonvulsant activity in ip dosed albino mouse assessed as protection against 6 Hz electroshock-induced seizures after 1 hr; type: functional
[27] = Neurotoxicity in po dosed albino rat after 2 hrs; type: toxicity, organism-based; conditions: in vivo
Procedure, shortened: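 Rats on oral fixed-dose testing (30 or 50 mg/kg) were scored for motor impairment in parallel with seizure testing, at five time points from one quarter hour to 4 h. The rotorod end point was failure to keep equilibrium for 1 min.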

[28] = Protective index, ratio of TD50 for neurotoxicity to ED50 for protection against pentylenetetrazole-induced seizure in albino rat after 2 hrs; type: toxicity, organism-based; conditions: in vivo, read-out: Ratio TD50/ED50
Procedure, shortened: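 Groups of eight rats were dosed orally at the previously estimated time of peak effect, at several doses, until at least three points fell within 10–90% protection or minimal neurotoxicity. ED50 and TD50 with 95% confidence limits came from regression of the plotted data. Protective index was calculated as TD50/ED50.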

[29] = system: Mus musculus; assay: Neurotoxicity in albino mouse at 300 mg/kg, ip after 0.5 hrs by rotorod test; type: toxicity, organism-based; set-up: dose 300 mg/kg, route intraperitoneal; conditions: in vivo
Procedure, shortened: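 Swiss mice (25–30 g), four per dose, got 30, 100 or 300 mg/kg i.p. and were checked on the rotorod at 0.5 and 4 h. Motor impairment meant failure to keep equilibrium on the rod for 1 min. The value is the minimum dose at which half or more of the mice were impaired.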

[30] = Neurotoxicity in po dosed albino mouse after 1 hr; type: toxicity, organism-based; conditions: in vivo
[31] = system: Rattus norvegicus; assay: Anticonvulsant activity in po dosed albino rat assessed as protection against pentylenetetrazole-induced seizure after 2 hrs; type: functional
[32] = system: Rattus norvegicus; assay: Anticonvulsant activity in po dosed albino rat assessed as protection against maximal electroshock-induced seizures after 2 hrs; type: functional
[33] = system: Rattus norvegicus; assay: Anticonvulsant activity in po dosed albino rat assessed as protection against maximal electroshock-induced seizures after 1 hr; type: functional
[34] = system: Rattus norvegicus; assay: Anticonvulsant activity in po dosed albino rat assessed as protection against pentylenetetrazole-induced seizure after 1 hr; type: functional
[35] = Neurotoxicity in po dosed albino rat after 1 hr; type: toxicity, organism-based; conditions: in vivo
[36] = in vivo; conditions: albino, rat
[37] = system: Rattus norvegicus; assay: Hepatotoxicity in albino rat assessed as change in SGOT level at 25 mg/kg, po for 14 days (reference value: 74.2+/-5.95 units/ml); type: toxicity, organism-based; set-up: dose 25 mg/kg, route oral; conditions: in vivo, 336 h
[38] = system: Rattus norvegicus; assay: Hepatotoxicity in albino rat assessed as change in SGPT level at 25 mg/kg, po for 14 days (reference value: 46.1+/-5.25 units/ml); type: toxicity, organism-based; set-up: dose 25 mg/kg, route oral; conditions: in vivo, 336 h

SMILES: Cc1nc2ccccc2c(=O)n1C(=S)NC(=O)Nc1nc2ccc(Cl)cc2s1
- minimal effective dose [1]: 100 mg/kg
- Activity [2]: 71.2 U/ml
- ED50 [3]: 70.3 µmol/kg
- ED50 [4]: 1230 µmol/kg
- GABA level [5]: 111 µg/100 mg brain
- minimal effective dose [6]: 30 mg/kg
- ED50 [7]: 56.9 µmol/kg
- selectivity ratio at 4 h [8]: > 17
- selectivity ratio at 4 h [9]: > 3.4
- TD50 at 4 h [10]: > 2500 µmol/kg
- GABA level [11]: 92.1 µg/100 mg brain
- MTC [12]: 300 mg/kg
- MTC [13]: 300 mg/kg
- ED50 [14]: 142 µmol/kg
- Activity [15]: 48.5 U/ml
- ED50 [16]: 722 µmol/kg

SMILES: Cc1nc2cc(F)ccc2c(=O)n1C(=S)NC(=O)Nc1nc2cc(Cl)ccc2s1
- minimal effective dose [6]: 300 mg/kg
- Activity [17]: inactive
- MTC [12]: 300 mg/kg
- MTC [13]: 100 mg/kg

SMILES: Cc1nc2ccccc2c(=O)n1C(=S)NC(=O)Nc1nc2ccc(OC(F)(F)F)cc2s1
- minimal effective dose [1]: 30 mg/kg
- Activity [2]: 72.4 U/ml
- ED50 [3]: 37.9 µmol/kg
- selectivity ratio at 0.5 h [18]: > 26
- ED50 [19]: 82.5 µmol/kg
- GABA level [5]: 68.2 µg/100 mg brain
- minimal effective dose [6]: 30 mg/kg
- ED50 [7]: 28.5 µmol/kg
- TD50 at 0.5 h [20]: > 2150 µmol/kg
- selectivity ratio at 0.5 h [21]: > 4.2
- Activity [22]: Non-toxic
- GABA level [11]: 75.5 µg/100 mg brain
- ED50 [23]: 510 µmol/kg
- MTC [13]: 300 mg/kg
- Activity [15]: 44.7 U/ml

SMILES: CN1C(=O)CC(=O)N(c2ccccc2)c2cc(Cl)ccc21 [CLOBAZAM]
- GABA level [5]: 110 µg/100 mg brain
- Activity [24]: 101 µg

SMILES: Cc1nc2cc(F)ccc2c(=O)n1C(=S)NC(=O)Nc1nc2ccc(OC(F)(F)F)cc2s1
- Activity [25]: inactive
- minimal effective dose [1]: 300 mg/kg
- MTC [12]: 300 mg/kg
- MTC [13]: 100 mg/kg

SMILES: CCC1(C)CC(=O)NC1=O (stereo unspecified) [ETHOSUXIMIDE]
- Activity [25]: inactive
- ED50 [26]: 1180 µmol/kg
- TD50 at 2 h [27]: > 3540 µmol/kg
- selectivity ratio at 2 h [28]: > 3
- Activity [29]: Non-toxic
- TD50 at 1 h [30]: 2410 µmol/kg
- Activity [17]: inactive
- ED50 [31]: 1180 µmol/kg
- Activity [22]: Non-toxic
- ED50 [32]: > 3540 µmol/kg

SMILES: NC(=O)N1c2ccccc2C=Cc2ccccc21 [CARBAMAZEPINE]
- minimal effective dose [1]: 100 mg/kg
- minimal effective dose [6]: 30 mg/kg
- ED50 [33]: 15.1 µmol/kg
- MTC [12]: 300 mg/kg
- ED50 [34]: > 1060 µmol/kg
- TD50 at 1 h [35]: 1530 µmol/kg
- MTC [13]: 100 mg/kg

SMILES: Cc1nc2cc(Cl)ccc2c(=O)n1C(=S)NC(=O)Nc1nc2ccc(Br)cc2s1
- minimal effective dose [6]: 100 mg/kg
- Activity [17]: inactive
- MTC [12]: 300 mg/kg
- MTC [13]: 300 mg/kg

SMILES: O=C1NC(=O)C(c2ccccc2)(c2ccccc2)N1 [PHENYTOIN]
- minimal effective dose [1]: 30 mg/kg
- selectivity ratio at 2 h [36]: > 22
- TD50 at 2 h [27]: > 1980 µmol/kg
- Activity [37]: 84.1 U/ml
- minimal effective dose [6]: 30 mg/kg
- ED50 [31]: > 3540 µmol/kg
- Activity [38]: 52.6 U/ml
- MTC [12]: 100 mg/kg
- ED50 [32]: 92 µmol/kg
- MTC [13]: 100 mg/kg

SMILES: Cc1nc2cc(Cl)ccc2c(=O)n1C(=S)NC(=O)Nc1nc2c(Cl)cccc2s1
- Activity [29]: Non-toxic
- minimal effective dose [6]: 300 mg/kg
- Activity [17]: inactive
- MTC [12]: 300 mg/kg
